Measurements reported in ChEMBL document CHEMBL1135419, “Molecular docking and high-throughput screening for novel inhibitors of protein tyrosine phosphatase-1B” (J Med Chem, 2002).

Each compound was assayed against T1, Tyrosine-protein phosphatase non-receptor type 1 (Homo sapiens, UniProt P18031) (assay: Inhibition of human Protein-tyrosine phosphatase 1B (PTP1B) dephosphorylation of insulin receptor peptide).
T1 sequence (P18031 whole entry): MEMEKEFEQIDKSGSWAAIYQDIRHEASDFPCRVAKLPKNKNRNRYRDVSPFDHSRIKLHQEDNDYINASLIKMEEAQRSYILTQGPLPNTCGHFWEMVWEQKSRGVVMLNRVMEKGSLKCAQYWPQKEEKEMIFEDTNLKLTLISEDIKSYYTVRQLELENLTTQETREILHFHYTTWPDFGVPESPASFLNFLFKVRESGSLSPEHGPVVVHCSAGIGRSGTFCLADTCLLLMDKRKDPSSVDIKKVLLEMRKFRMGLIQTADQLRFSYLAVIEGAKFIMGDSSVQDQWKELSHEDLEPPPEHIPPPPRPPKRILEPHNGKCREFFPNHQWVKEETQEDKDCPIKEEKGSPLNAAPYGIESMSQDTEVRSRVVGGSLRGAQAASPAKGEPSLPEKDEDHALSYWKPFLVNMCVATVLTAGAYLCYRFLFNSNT
Procedure, shortened: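 Human recombinant PTP1B (residues 1-322) with 50 µM phosphopeptide substrate, room temperature, stopped with malachite green reagent, absorbance read at 620 nm. Docking-set assay: 1 nM enzyme in 25 mM HEPES pH 7.4, 125 mM NaCl, 1 mM EDTA, 10% glycerol, 10 mM DTT, no albumin, 10 min, DMSO below 10%, triplicates. HTS assay: 0.9 nM enzyme, pH 7.0, 0.03% BSA, 60 min.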

SMILES | IC50
O=C(O)c1ccc(-c2ccc(/C=C3/S/C(=N\c4ccccc4)N(c4ccccc4)C3=O)o2)cc1O | 9 µM
O=C1NC(=O)C(=Cc2ccc(Sc3nc4ccc([N+](=O)[O-])cc4s3)c([N+](=O)[O-])c2)C(=O)N1 | 4.1 µM
COC(=O)c1ccc2nc(NC(=O)COC(=O)c3ccc(Br)o3)sc2c1 | 34.4 µM
O=C(O)c1ccc(N2C(=O)/C(=C\C=C\c3ccccc3)SC2=S)cc1 | 4.4 µM
CC1=NN(c2cccc(Cl)c2)C(=O)/C1=C\c1ccc(-c2ccc(C(=O)O)c(Cl)c2)o1 | 19.3 µM
Oc1cccc(-c2nc(-c3ccc(-c4ccccc4)cc3)c(-c3ccc(-c4ccccc4)cc3)[nH]2)c1 | 8.6 µM
O=C(Nc1ccc(O)cc1)/C(=C/c1c[nH]c2ccccc12)NC(=O)c1ccccc1 | 21.5 µM
CSc1[nH]nc(NC(=O)c2ccc(Cl)c(Cl)c2)c1S(=O)(=O)c1ccc(Cl)cc1 | 63.9 µM
O=C(O)c1ccc(/C=C2/SC(=S)N(Cc3ccccc3)C2=O)cc1 | 21.6 µM
O=C(Nc1ccccc1)Nc1cc(-c2ccc(Cl)cc2)nn1-c1ccccc1 | 12 µM
CCOc1cc(/C=C2/N=C(c3ccc4c(c3)OCO4)OC2=O)cc(Cl)c1OC(C)=O | 35 µM
